Measurements reported in ChEMBL document CHEMBL1156600, “Diacarperoxides, norterpene cyclic peroxides from the sponge Diacarnus megaspinorhabdosa” (J Nat Prod, 2008).
≈ marks a conversion by molar mass, not a printed value. Calls of active or inactive are those of the source. The rule behind the calls is not given here.

Tests used:
L5178Y = assay: Cytotoxicity against mouse L5178Y cells by MTT assay; assay type: functional, cell-based
Summary of the method: (§1)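 Antiproliferative MTT (microculture tetrazolium) read-out in cancer cell lines: HeLa human cervix carcinoma, L5178Y mouse lymphoma, PC12 rat […] cells.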

HeLa = assay: Cytotoxicity against human HeLa cells by MTT assay; assay type: functional, cell-based; summary of the method: as §1
PC-12 = assay: Cytotoxicity against rat PC12 cells by MTT assay; assay type: functional, cell-based; summary of the method: as §1
[1] = Toxicity in Artemia salina assessed as mortality at 10 ug/ml after 24 hrs; assay type: organism-based; conditions: in vivo, read-out: Activity
[2] = Toxicity in Artemia salina assessed as mortality at 10 ug/ml after 48 hrs; assay type: organism-based; conditions: in vivo, read-out: Activity

Compound	Activity (L5178Y)	Activity (HeLa)	Activity (PC-12)	mortality at 24 h, 10 ug/ml [1]	mortality at 48 h, 10 ug/ml [2]	EC50 (L5178Y)	EC50 (HeLa)	EC50 (PC-12)
COC(=O)[C@H](C)[C@@H]1CC[C@@](C)(CCC2=C(C)CCCC2(C)C)OO1	inactive	inactive	inactive	25%	65%	–	–	–
CCCC(O)CCC(C)(O)CC/C=C(\C)CCC1=C(C)CCCC1(C)C (centres undefined) [DIACARDIOL A]	–	–	–	20%	40%	4.8 µg/mL (≈ 13.2 µM)	> 10 µg/mL	> 10 µg/mL
COC(=O)[C@H](C)[C@H]1CC[C@@](C)(CCC2=C(C)C(=O)CCC2(C)C)OO1 [DIACARPEROXIDE A]	–	inactive	inactive	35%	55%	> 10 µg/mL	–	–
COC(=O)[C@@H](C)[C@@H]1CC[C@](C)(CCC(=O)C(C)(C)CCCC(C)=O)OO1 [DIACARPEROXIDE B]	–	inactive	inactive	45%	55%	10 µg/mL (≈ 27 µM)	–	–
COC(=O)[C@H](C)[C@@H]1CC[C@@](C)(CCC(=O)C(C)(C)CCCC(C)=O)OO1 [DIACARPEROXIDE C]	–	inactive	inactive	35%	55%	> 10 µg/mL	–	–
CC1=C(CC[C@]2(C)CC[C@H]([C@@H](C)C(=O)O)OO2)[C@]2(C)CCCC(C)(C)[C@H]2CC1 [DIACARPEROXIDE D]	–	–	–	–	–	< 0.1 µg/mL	0.17 µg/mL (≈ 0.433 µM)	8.1 µg/mL (≈ 20.6 µM)
CC1=C(CC[C@]2(C)CC[C@H]([C@@H](C)C(=O)O)OO2)[C@@]2(C)CCCC(C)(C)[C@@H]2CC1=O [DIACARPEROXIDE F]	–	–	–	–	–	0.06 µg/mL (≈ 0.148 µM)	0.6 µg/mL (≈ 1.48 µM)	0.8 µg/mL (≈ 1.97 µM)
COC(=O)[C@H](C)[C@H]1CC[C@@](C)(CCC2=C(C)C(=O)C[C@@H]3C(C)(C)CCC[C@@]23C)OO1 [DIACARPEROXIDE G]	–	–	–	50%	60%	2 µg/mL (≈ 4.76 µM)	> 10 µg/mL	> 10 µg/mL
CC1=C(CC/C(C)=C/CC[C@@]2(C)CC[C@@H]([C@H](C)C(=O)O)OO2)C(C)(C)CCC1 [EPIMUQUBILIN A]	–	–	–	25%	50%	0.28 µg/mL (≈ 0.713 µM)	7.2 µg/mL (≈ 18.3 µM)	> 10 µg/mL
C=C1CCCC(C)(C)C1(O)CC/C(C)=C/CC[C@]1(C)CC[C@H]([C@@H](C)C(=O)OC)OO1 (some centres undefined) [EPIMUQUBILIN B]	–	–	–	45%	60%	< 0.1 µg/mL	1 µg/mL (≈ 2.37 µM)	6 µg/mL (≈ 14.2 µM)
COC(=O)[C@H](C)[C@@H]1CC[C@@](C)(CCC2=C(C)C(=O)CCC2(C)C)OO1 [METHYL DIACARNOATE A]	–	inactive	inactive	–	–	< 3 µg/mL	–	–
COC(=O)[C@H](C)[C@H]1CC[C@@](C)(CCC2=C(C)CCCC2(C)C)OO1 [NUAPAPUIN A METHYL ESTER]	–	–	–	100%	100%	0.76 µg/mL (≈ 2.25 µM)	5.5 µg/mL (≈ 16.2 µM)	6.2 µg/mL (≈ 18.3 µM)
